ChEMBL document CHEMBL1148046, “Marine alkaloids, 15. Two alkaloids, flustramine E and debromoflustramine B, from the marine bryozoan Flustra foliacea” (1994)
The source made the active and inactive calls. No cut-off for these calls is given here.

Key:
Pseudomonas aeruginosa = assay: Antimicrobial activity against Pseudomonas aeruginosa at 1000 ppm; format: functional, organism-based
In short: (§1)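 Compound applied at 1000 ppm in DMSO to each bacterial, fungal or oomycete test organism; activity read as the diameter of the growth-inhibition zone in mm.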

Globisporangium ultimum = assay: Antimicrobial activity against Pythium ultimum at 1000 ppm; format: functional, organism-based; in short: as §1
Aspergillus niger = assay: Antimicrobial activity against Aspergillus niger at 1000 ppm; format: functional, organism-based; in short: as §1
Bacillus subtilis [1] = assay: Antimicrobial activity against Bacillus subtilis at 1000 ppm; format: functional; conditions: read-out: IZ; in short: as §1
Fusarium oxysporum [2] = assay: Antimicrobial activity against Fusarium oxysporum at 1000 ppm; format: functional; conditions: read-out: IZ; in short: as §1
Saccharomyces cerevisiae [3] = assay: Antimicrobial activity against Saccharomyces cerevisiae at 1000 ppm; format: functional; conditions: read-out: IZ; in short: as §1
Bacillus subtilis [4] = assay: Antimicrobial activity against Bacillus subtilis at 100 ppm; format: functional, organism-based
Fusarium oxysporum [5] = assay: Antimicrobial activity against Fusarium oxysporum at 100 ppm; format: functional, organism-based
Saccharomyces cerevisiae [6] = assay: Antimicrobial activity against Saccharomyces cerevisiae at 100 ppm; format: functional, organism-based
Rhizoctonia solani [7] = assay: Antimicrobial activity against Rhizoctonia solani at 1000 ppm; format: functional; conditions: read-out: IZ; in short: as §1
Rhizoctonia solani [8] = assay: Antimicrobial activity against Rhizoctonia solani at 100 ppm; format: functional; conditions: read-out: IZ
Rhizoctonia solani [9] = assay: Antimicrobial activity against Rhizoctonia solani at 10 ppm; format: functional; conditions: read-out: IZ
Botrytis cinerea [10] = assay: Antimicrobial activity against Botrytis cinerea at 1000 ppm; format: functional; conditions: read-out: IZ; in short: as §1
Botrytis cinerea [11] = assay: Antimicrobial activity against Botrytis cinerea at 100 ppm; format: functional; conditions: read-out: IZ
Botrytis cinerea [12] = assay: Antimicrobial activity against Botrytis cinerea at 10 ppm; format: functional; conditions: read-out: IZ

CC(C)=CC[C@@]12CCN(C)[C@@H]1Nc1cc(Br)ccc12 (relative stereo) [FLUSTRAMINE E]
Activity (Pseudomonas aeruginosa): inactive | Activity (Globisporangium ultimum): inactive | Activity (Aspergillus niger): inactive | zone of inhibition at 1000 ppm (Bacillus subtilis [1]): 12 mm | zone of inhibition at 1000 ppm (Fusarium oxysporum [2]): 10 mm | zone of inhibition at 1000 ppm (Saccharomyces cerevisiae [3]): 14 mm | Activity (Bacillus subtilis [4]): inactive | Activity (Fusarium oxysporum [5]): inactive | Activity (Saccharomyces cerevisiae [6]): inactive | zone of inhibition at 1000 ppm (Rhizoctonia solani [7]): 10 mm | zone of inhibition at 100 ppm (Rhizoctonia solani [8]): 9 mm | zone of inhibition at 10 ppm (Rhizoctonia solani [9]): 9 mm | zone of inhibition at 1000 ppm (Botrytis cinerea [10]): 27 mm | zone of inhibition at 100 ppm (Botrytis cinerea [11]): 25 mm | zone of inhibition at 10 ppm (Botrytis cinerea [12]): 21 mm
